Source: PubChem
Shown are actives, neighbours in structure and some others; about 5.8% of the full set was active somewhere.
Cav3 T inh = Cav3.2 calcium influx blockers – cell-based, Fluo-4 calcium fluorescence, FDSS, MLSMR library, primary screen. Voltage-dependent T-type calcium channel subunit alpha-1H (Homo sapiens), O95180. Cav3.2-expressing cells; stronger effect = lower value. B-score at 10 µM. hit rate 4% among 100,000;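 active = single-dose well whose peak fluorescence ratio is a statistical outlier from its plate by either plate-standardised score or position-corrected B-score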
FAK blocker = FAK kinase inhibitors, primary screen, biochemical; hit rate 0.84% among 97,000; inhibition, %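 (tested at 7 µM)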; biochemical FAK kinase activity assay; Focal adhesion kinase 1 (Homo sapiens), Q05397; in the data active = inhibition above about 19%;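 also: 0% = DMSO and 100% = reference compound high control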
Rev-RRE block = HIV-1 Rev-RRE binding inhibitors, primary screen, biochemical, FRET, protein-RNA interaction. Rev peptide-RRE RNA binding. inhibition, % at 8 µM. hit rate 0.79% among 97,000;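 active = inhibition above the screen-wide mean plus 3 SD, cut at about 35% in these data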;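 also: 0% = median DMSO wells and 100% = median Neomycin B control wells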
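Test system: Cy5-tagged RRE RNA duplex with fluorescein-tagged Rev peptide; Probe or stimulus: labelled Rev peptide; Schedule: 5 min preincubation and 15 min binding, 25 °C; Signal: FRET fluorescence readout; Evaluation: % inhibition from 671/540 nm acceptor-to-donor ratio, scaled between controls; Control set: DMSO and neomycin B.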
Plk1 PBD FP = Plk1 polo box domain binding inhibitors, primary screen, biochemical, fluorescence polarization; Serine/threonine-protein kinase PLK1 (Homo sapiens), P53350; Plk1 PBD phosphopeptide binding; inhibition, %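 (tested at about 20 µM)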; hit rate 0.13% among 97,000; in the data active = inhibition above about 34%, passing the limit was not always enough
PLK1 inh = human PLK1 kinase inhibitors, primary screen, biochemical, TR-FRET; Serine/threonine-protein kinase PLK1 (Homo sapiens), P53350; recombinant PLK1 kinase, TR-FRET peptide phosphorylation; inhibition, % at 10 µM; hit rate 0.53% among 97,000; AID 619, 2007;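 active = inhibition of 50% or more in the single-concentration screen; inactive = inhibition below 50%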;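 also: 0% = DMSO max control and 100% = H-89 dihydrochloride min control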
Pyk2 oligo antag = antagonists of Pyk2 self-association, primary screen, Q293 cells, FERM NanoBiT luminescence, HTS. Protein-tyrosine kinase 2-beta (Homo sapiens), Q14289. z-score (the deposit names both 25 µM and 10 µM). stronger effect = lower value. hit rate 0.83% among 99,000;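 active = Z-score of -3 or lower, scaled per plate to the spread of control and sample wells; inactive = z-score above -3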;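 also: negative z-score means lost luminescence so less FERM oligomerization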
Numbers without * were called inactive; . = not tested or not shown.

SMILES	Cav3 T inh	FAK blocker	Rev-RRE block	Plk1 PBD FP	PLK1 inh	Pyk2 oligo antag
Cc1cc(C)cc(N2CC(c3nc4ccccc4n3C)CC2=O)c1 (stereo unspecified)	0.142	-4.8	1.7	-1.4	57.5*	.
Cn1/c(=N/N=C/c2ccc([N+](=O)[O-])cc2)sc2ccccc21	-1.43	2.3	58.4*	-23.9	-22.2	.
O=c1[nH]c2c(s1)C(c1ccco1)C1C3CCC(C3)C1S2 (stereo unspecified)	-1.64	-0.7	14.6	-3.2	-8.4	0.48
Cc1ccc2oc(C(=O)NCc3ccc4c(c3)OCO4)c(C)c2c1	.	3.7	12.7	-10.9	-3.7	-0.79
COc1ccccc1NC(=O)c1ccc(S(=O)(=O)N2CCOCC2)cc1	0.0729	1.0	0.8	-14.3	-5.3	-0.36
CCOC(=O)c1c(C)c(C(=O)NCc2ccc3c(c2)OCO3)c(C)n1C	0.656	.	.	.	.	0.04
COCc1nnc(NS(=O)(=O)c2c(C)cc(C)cc2C)s1	0.547	1.8	5.4	-24.6	3.6	1.09
COC(=O)[C@@H]1C[C@@]2(O)[C@@H](O)[C@@H](O)[C@@H](O)C[C@H]2N1C/C=C/c1ccccc1	1.46	.	.	.	.	.
COn1c(SCc2ccc(C)cc2C)nc2ccccc2c1=O	-2.05	3.0	6.8	9.7	-7.8	-0.9
CCOC(=O)c1cn(-c2ccccc2)nc1-c1cccnc1	-0.181	.	.	.	.	-2.02
CC(CNS(=O)(=O)c1cc(Cl)ccc1Cl)CN(C)C (stereo unspecified)	0.104	-1.0	-1.7	16.5	-3.1	-0.47
COC(C/C=C/[C@H](O)[C@H](C)OCc1ccccc1)OC	0.641	.	.	.	.	.
CC(C)c1ccc(NC(=O)C(c2ccccc2)N2CCC3(CC2)OCCO3)cc1 (stereo unspecified)	-7.44*	-1.6	0.7	2.0	7.3	-0.94
CC1(c2ccccc2)CC(C)(C)N2C(=O)C3(C(C#N)=C(N)Oc4cc(O)ccc43)c3cccc1c32 (stereo unspecified)	-4.86*	1.2	11.0	-4.5	-3.4	-1.64
CCN(CC)S(=O)(=O)c1cccc(C(=O)Nc2nc3cc4c(cc3s2)OCCO4)c1	-0.222	.	.	.	.	-3.45*
COc1ccc2ccc3c(c2c1)N=CC1(O3)N(C)c2ccccc2C1(C)C (stereo unspecified)	-0.208	16.7	4.1	-7.0	-0.3	-2.6
CCOC(=O)c1sc2nc(C)n(CC(=O)NCC3CCCO3)c(=O)c2c1C (stereo unspecified)	-0.678	-2.0	-2.1	22.8	9.3	0.98
Nn1cnnc1N/N=C\c1ccc(-c2ccccc2[N+](=O)[O-])o1	.	.	.	.	.	-0.92
CC(C)Nc1ccc(C(CC(N)=O)NC(=O)Cc2ccc(Br)cc2)cc1[N+](=O)[O-] (stereo unspecified)	-0.653	.	.	.	.	.
O=C(Cc1ccc(Br)cc1)c1ccc(O)cc1O	-8.57*	4.4	7.0	25.2	-7.0	-0.9
Cc1c(C)n(CC(O)CN2C(=O)c3ccccc3S2(=O)=O)c2ccccc12 (stereo unspecified)	-6.83*	1.4	0.5	4.3	-2.8	-0.38
O=C(Nc1ccc(Cn2cccn2)cc1)c1ccc(COc2ccc(Br)cc2)cc1	-0.464	0.1	8.4	19.7	-12.8	-0.11
Cc1ccc(-c2noc(CCC(=O)Nc3cccc(C#N)c3)n2)cc1	-4.2*	-1.4	17.9	3.0	-7.3	0.03
CCN(CC)S(=O)(=O)c1cccc(-c2nnc(SCCCC(=O)c3ccc(F)cc3)o2)c1	-4.73*	-0.1	4.7	19.5	-1.1	0.04
COc1cccc(NC(=O)CSc2nc3c(c(=O)n2C)SC(C)C3)c1 (stereo unspecified)	1.15	.	.	.	.	.
O=S(=O)(Nc1nccs1)c1ccc(Cl)cc1	-3.44*	2.4	9.1	25.4	-3.0	0.3
CCc1ccccc1N1CCN(S(=O)(=O)c2cc(OC)ccc2OC)CC1	-2.57	1.8	8.2	-9.1	-5.1	-3.34*
C=CCn1c(=O)c(C(=O)Nc2cccnc2)c(O)c2ccccc21	-0.532	23.0*	1.4	-3.0	-12.0	-0.03
COc1ccc(C2C=C(c3ccc(C)cc3)Nc3ncnn32)cc1 (stereo unspecified)	.	3.4	56.0*	0.9	-11.2	-1.04
